The values below come from ChEMBL document CHEMBL1121409, “Mechanism of decomposition of N-hydroxyacetaminophen, a postulated toxic metabolite of acetaminophen” (J Med Chem, 1980).

Each structure is given as a SMILES string.

Assay type in all cases: ADME
Data set [1] can be described thus: The compound was tested for half life in presence of salicylate as additive (20 mM). Summed up:
(§1)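 N-hydroxyacetaminophen at 1.5 mM initial, incubated at 37 °C in 0.2 M sodium phosphate pH 7.6, with each additive (20 mM) present before adding substrate. Aliquots were quenched in cold acetic acid (final pH ~3), or mixed with 10% FeCl3 in 0.9 M HCl and read at 540 nm. Remaining substrate was tracked by HPLC peak height (system A) or by the ferric assay. First-order disappearance gave the half-life.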

Data set [2] in a line: The compound was tested for half life in presence of thiosulphate as additive (20 mM). Summed up:
as §1

The nature of data set [3]: The compound was tested for half life in presence of N-acetyl cysteine as additive (20 mM). Summed up:
as §1

Data set [4] is described as follows: The compound was tested for half life in presence of acetaminophen as additive (20 mM). Summed up:
as §1

A short description of data set [5]: The compound was tested for half life in presence of ascorbic acid as additive (20 mM). Summed up: as §1
Data set [6] in a line: The compound was tested for half life in presence of aspirin as additive (20 mM). Summed up: as §1
The nature of data set [7]: The compound was tested for half life in presence of control. The method in brief:
as §1

Data set [8] is described as follows: The compound was tested for half life in presence of cystamine as additive (20 mM). Summed up:
as §1

A short description of data set [9]: The compound was tested for half life in presence of cysteamine as additive (20 mM). The method in brief: as §1
Data set [10] can be described thus: The compound was tested for half life in presence of cysteine as additive (20 mM). Summed up:
as §1

Data set [11] is described as follows: The compound was tested for half life in presence of dithionite as additive (20 mM). The method in brief: as §1
Data set [12] in a line: The compound was tested for half life in presence of ethanol as additive (20 mM). The method in brief:
as §1

The nature of data set [13]: The compound was tested for half life in presence of glycine as additive (20 mM). The method in brief:
as §1

Data set [14] is described as follows: The compound was tested for half life in presence of lysine as additive (20 mM). The method in brief: as §1
Data set [15] in a line: The compound was tested for half life in presence of methionine as additive (20 mM). Summed up: as §1
Data set [16] is described as follows: The compound was tested for half life in presence of phenol as additive (20 mM). The method in brief:
as §1

Data set [17] in a line: The compound was tested for half life in presence of pyrogallol as additive (20 mM). The method in brief:
as §1

Data set [18] can be described thus: The compound was tested for half life in presence of p-Nitrosophenol as additive (20 mM). The method in brief:
as §1

As for `CC(=O)N(O)c1ccc(O)cc1`, the half-life in data set [1] turned out to be 6.5 min; in data set [2], 31 min; in data set [3], 68 min; in data set [4], 33 min; in [5], 76 min; in data set [6], 6.4 min. The half-life in [7] was determined as 9.4 min; in data set [8] it was 43 min; in data set [9], 72 min; in [10], 78 min; in [11], 24 min; in data set [12], 6.7 min. The half-life in [13] stood at 24 min; in [14], 23 min; in [15], 31 min; in [16], 14 min; in data set [17] it was 60 min; in data set [18] it was 17 min.
